The values below come from the EternaBench riboswitch data.

The series has as its system MS2 coat protein. In words: apparent Kd, MS2 coat protein; higher = weaker binding; RNA-MaP array; FMN 200 µM where present. In outline:
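Stalled E. coli RNA polymerase produced the designs on Illumina sequencing-chip clusters. SNAP-549-labelled MS2 coat protein was added from 0.7 or 1.5 nM, doubling to 3 µM, without and then with constant ligand, in 100 mM Tris-HCl pH 7.5, 80 mM KCl, 4 mM MgCl2, BSA, DTT, yeast tRNA and Tween-20. The apparent Kd is the median of filtered per-cluster fits of green signal normalised to red-channel RNA signal and control-cluster median Fmax.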

Where [1] appears, read: designed as: ON switch for flavin mononucleotide, no ligand.
The mark [2] stands for this setting: ligand present: flavin mononucleotide, designed as: ON switch for flavin mononucleotide.
Setting [3] is: designed as: OFF switch for flavin mononucleotide, no ligand.
Where [4] appears, read: ligand present: flavin mononucleotide, designed as: OFF switch for flavin mononucleotide.

Broadly, the apparent Kd is a dissociation constant that holds for the conditions of the assay.

As to “CGUAGGCCUCUCAACAUGAGGAUCACCCAUGUACGUGAAACGUAGGAUAUCACACAACUAAUGUGUGAGAAGGGCGCGCCGGAG”, the “apparent Kd” value was determined as 126 nM under setting [1] and 124 nM under setting [2].

Consider “UUCAAAUUCGUAGGAUAUGUAUAAAUUUUCUACAUGAGGAUCACCCAUGUUUCCAUUUUAAAUUGACAGAAGGACGUAAUCUAA”, for which the “apparent Kd” value by setting is: under setting [1], 30 nM; under setting [2], 9.73 nM.

For “CCUGUGGCAUGAGGAUAUGGUCAGCUUUGCUGACCAGAAGGCAUGUCAAUAGACAUGAGGAUCACCCAUGUAGUUAACACAGGA”, the “apparent Kd” value under setting [1] came out at 535 nM and the “apparent Kd” value under setting [2] is 42.6 nM.

Regarding “AGCGGAGACAUGAGGAUCACCCAUGUCAGUGCCGGCGAUACCAGAAGGCCCGGCGGGCCUCGGCGGGAGGAUAUGGGUUCAACA”, the “apparent Kd” value runs as follows: under setting [1], 51.8 nM; under setting [2], 14.9 nM.

As for “UUGCUCAAAUGGGCAGGGACCUCACAUGAGGAUCACCCAUGUCAGGAUAUCCUAGUUUGGACGUAGGAGAAGGGACAGAGUAUC”, the “apparent Kd” value is, setting by setting: under setting [3], 227 nM; under setting [4], 171 nM.

On to “CCUCCACAUGAGGAUCACCCAUGUCAGGAUAUCGUGUGUGCGUUUUCGGUCUUUCGCGCGAGAAGGGACGUCUG”, for which the “apparent Kd” value runs as follows: under setting [3], 30.6 nM; under setting [4], 34.9 nM.

As for “GCCUCAUCCGUCAGGAUAUACAGCCGCUCCCUGUUGUAGAAGGGACAUGAGGAUCACCCAUGUACGUACCACCC”, the “apparent Kd” value runs as follows: under setting [3], 53.6 nM; under setting [4], 117 nM.

Consider “CCAGAGGUCACAGGAUAUGACUUGUCCAAUUAGUCAGAAGGGUGAAUCACAUUAUGUAUACAUGAGGAUCACCCAUGUCCUACG”, for which the “apparent Kd” value by setting is: under setting [1], 214 nM; under setting [2], 1040 nM.

As for “UUAGAUUAUUGAGGAUAUGGAUAUUUUUAUUAACCAGAAGGCAAACUCAACAUGAGGAUCACCCAUGUAUAAAGGGUAUUAGUU”, the “apparent Kd” value runs as follows: under setting [3], 95.6 nM; under setting [4], 92.7 nM.

Consider “UAUUCACAUGAGGAUCACCCAUGUAGAAGGCCGAGCCUGGCCACGGUUACAAGCCGUGGAGAGCCGGAGGAUAUACAGCUGGUG”, for which the “apparent Kd” value was determined as 140 nM under setting [3] and 27.8 nM under setting [4].

In the case of “AAAAGACAUGAGGAUCACCCAUGUGAAAACAUACAAGGAUAUGUGUGGAAACCGUACUAUACAGAAGGUGUAUGUC”, the “apparent Kd” value was 34.8 nM under setting [1] and 20 nM under setting [2].

In the case of “UUUCCCUGUGUGAGGAUAUACUUGUUUGGGUUUUUGUAGAAGGCACAUGAGGAUCACCCAUGUACUCUGUCGUG”, the “apparent Kd” value runs as follows: under setting [3], 23.3 nM; under setting [4], 55.8 nM.

Turning to “UAGAAGUCAGGAUAUCCAGCUCGUCACUUGCGUGAUGAGUUGGAGAAGGGACAUGAGGAUCACCCAUGUAAAGG”, the “apparent Kd” value reads like this: under setting [3], 152 nM; under setting [4], 242 nM.

“AAAAAACAAGGAUAUACGCACGAGGAUUGUCUUAAUUUUUGACAUGAGGAUCACCCAUGUAGAAGGUGUUAAAA”: the “apparent Kd” value by setting is: under setting [3], 75.7 nM; under setting [4], 79.2 nM.

Turning to “ACCACGAUAGCGAUAUGAUCGAGAGAUCAUGUCGCUAUUUUUAGAAGGACAUGAGGAUCACCCAUGUAGGAUAUGGGACGUGGA”, the “apparent Kd” value reads like this: under setting [1], 24.7 nM; under setting [2], 10.3 nM.

Consider “GGAAAUCAUGUAGGAUAUGCAUGGCGACGCUACGCAGAAGGACAUGAGGAUCACCCAUGUUAUAGCGUCCGAGAAAGGAUGCAA”, for which the “apparent Kd” value is, setting by setting: under setting [3], 34.5 nM; under setting [4], 53.4 nM.

“AGCUCAAAAGUGAGGAUAUCUAGGGUCAAAUGACCGGAGAAGGCACAUGAGGAUCACCCAUGUAACGCCAUGGA”: the “apparent Kd” value reads like this: under setting [3], 12.9 nM; under setting [4], 31.6 nM.

In the case of “ACAUUGCGAGGAUAUACAUGAGGAUCACCCAUGUGGUAGUAGAUACGGUAGGGCUAGUGUAGAAGGUGUCAUGG”, the “apparent Kd” value is, setting by setting: under setting [3], 137 nM; under setting [4], 131 nM.

For “CCAGGCUUCGAGAAGGACAUGAGGAUCACCCAUGUGCGUGUGAAGCAGCCGUGAGGCUGCAUCAUGUAGGAUAUCGGAGUCUGA”, the “apparent Kd” value is, setting by setting: under setting [3], 71.8 nM; under setting [4], 396 nM.

Consider “CCUCCGCAUUAGGAUAUCGUCACGGAAACGUGACGAGAAGGAAUGACAUGAGGAUCACCCAUGUUAACGUGAUG”, for which the “apparent Kd” value amounted to 52.2 nM under setting [3] and 270 nM under setting [4].

Consider “AUCAGCUCGUCAGGAUAUACGUCACUGCGUCAGCAGUGUGGUAAGAUCACAUGAGGAUCACCCAUGUAGAAGGGACGAGCCGAU”, for which the “apparent Kd” value reads like this: under setting [3], 13.2 nM; under setting [4], 306 nM.

On to “AAUUCACAUGAGGAUCACCCAUGUGAGGAUAUGGAUUCGCUGGCCGUAGCCAGUGGAUCCAGAAGGCGCAUGAU”, for which the “apparent Kd” value was 29.2 nM under setting [3] and 35.6 nM under setting [4].

For “UCACGGUAUGUAGGAUAUGCAUAGCAUUGCUAUGCAGAAGGACAUGAGGAUCACCCAUGUAUGUAUUCCAUACUAAUCCCGUGC”, the “apparent Kd” value by setting is: under setting [3], 6.01 nM; under setting [4], 6.03 nM.

Consider “AAGAGACAUCAGAAGGGAGCCCGAACGCGCGGCUCAGGAUAUGAGAUCUUAUGUAGUACGACAUGAGGAUCACCCAUGUCCGCG”, for which the “apparent Kd” value under setting [1] stood at 28.2 nM and the “apparent Kd” value under setting [2] was 8.05 nM.
